Experimental data: ChEMBL document CHEMBL1275265, “Synthesis and biological evaluation of N-antipyrine-4-substituted amino-3-chloromaleimide derivatives” (Eur J Med Chem, 2010)
In brackets after ≈: the same amount, converted by molar mass. Activity calls are given as the source filed them. The calls are words filed in the database; no cut-off is given here.

What was measured:
[1] = test system: Salmonella typhimurium; assay: Antibacterial activity against Salmonella Typhimurium ATCC 14028 at < 100 ug/mL by agar dilution method; format: functional, organism-based; conditions: Salmonella enterica subsp. enterica serovar Typhimurium
Outline: (§1)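 Agar dilution on 1 mL Mueller-Hinton agar slants. Compounds were serially two-fold diluted in DMSO (final DMSO ≤2%) to give 10–100 µg/mL in the medium. Bacteria were grown on MHA at 35 °C for 24 h, suspended in 0.86% saline at 1.5 × 10^8 cell/mL (0.5 McFarland), and 1 µL was added per slant. Slants were incubated at 35 °C. Drug-free blank included; each assay run three times; MIC recorded.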

[2] = test system: Proteus mirabilis; assay: Antibacterial activity against Proteus mirabilis ATCC 25933 at < 100 ug/mL by agar dilution method; format: functional, organism-based; outline: as §1
[3] = test system: Staphylococcus aureus; assay: Antibacterial activity against Staphylococcus aureus ATCC 6538P by agar dilution method; format: functional
[4] = test system: Staphylococcus saprophyticus; assay: Antibacterial activity against Staphylococcus saprophyticus ATCC 35552 at < 100 ug/mL by agar dilution method; format: functional, organism-based; outline: as §1
[5] = test system: Streptococcus agalactiae; assay: Antibacterial activity against Streptococcus agalactiae ATCC 13813 at < 100 ug/mL by agar dilution method; format: functional; outline: as §1
[6] = test system: Pseudomonas aeruginosa; assay: Antibacterial activity against Pseudomonas aeruginosa ATCC 27853 at < 100 ug/mL by agar dilution method; format: functional, organism-based; outline: as §1
[7] = test system: Staphylococcus aureus; assay: Antibacterial activity against Staphylococcus aureus ATCC 6538P at < 100 ug/mL by agar dilution method; format: functional, organism-based; outline: as §1
[8] = test system: Bacillus cereus; assay: Antibacterial activity against Bacillus cereus ATCC 14579 at < 100 ug/mL by agar dilution method; format: functional; outline: as §1
[9] = test system: Bacillus subtilis; assay: Antibacterial activity against Bacillus subtilis ATCC 23858 at < 100 ug/mL by agar dilution method; format: functional, organism-based; outline: as §1
[10] = test system: Enterobacter cloacae; assay: Antibacterial activity against Enterobacter cloacae ATCC 35030 at < 100 ug/mL by agar dilution method; format: functional, organism-based; outline: as §1
[11] = test system: Escherichia coli; assay: Antibacterial activity against Escherichia coli ATCC 11775 at < 100 ug/mL by agar dilution method; format: functional, organism-based; outline: as §1
[12] = test system: Mus musculus; assay: Antinociceptive activity in Swiss mouse assessed as inhibition of acetic acid-induced writhing at 10 mg/kg, ip administered 30 mins before acetic acid challenge measured after 20 mins relative to control; format: functional; conditions: route intraperitoneal
Outline: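 Mice were given 10 mg/kg i.p. in Tween 80/0.9% NaCl (Tween ≤5%) 30 min before i.p. 0.6% acetic acid, at 20–22 °C. Abdominal constrictions plus hind-limb stretching were counted cumulatively over 20 min in individual funnels. Groups of six, randomized and blinded. Inhibition was calculated versus vehicle controls (10 ml/kg i.p.); ANOVA with Dunnett's test.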

[13] = test system: Mus musculus; assay: Antinociceptive activity in Swiss mouse assessed as inhibition of acetic acid-induced abdominal contraction at 0.1 to 100 mg/kg, ip administered 30 mins before acetic acid challenge measured after 20 mins relative to control; format: functional, Abdominal cavity; conditions: dose mg/kg 0.1-100; route intraperitoneal
Outline: (§2)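 Writhing dose-response in mice: compounds at 0.1–10 mg/kg and standard drugs at 10–100 mg/kg, i.p. in Tween 80/saline, 30 min before i.p. 0.6% acetic acid. Constrictions and stretches were counted for 20 min at 20–22 °C, with six to eight animals per group. ID50 (dose halving the response versus control) was given as geometric mean with 95% confidence limits.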

[14] = test system: Mus musculus; assay: Antinociceptive activity in ip dosed Swiss mouse assessed as inhibition of acetic acid-induced abdominal contraction administered 30 mins before acetic acid challenge measured after 20 mins; format: functional; conditions: Abdominal cavity, read-out: ID50 (the source's name); outline: as §2
[15] = organism: Mus musculus; assay: Antinociceptive activity in mouse assessed as inhibition of acetic acid-induced writhing; format: functional; conditions: read-out: ID50 (the source's name)
[16] = Toxicity in Artemia salina assessed as mortality after 24 hrs; format: organism-based; conditions: in vivo
Outline: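 Artemia salina hatched at pH 9.0 (Na2CO3), 25 °C, strong aeration, continuous light (2000 Lux). Phototropic nauplii were collected about 12 h after hatching, and groups of 10 were exposed per well to various compound concentrations for 24 h. Survivors were counted and % deaths calculated.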

[17] = test system: Mus musculus; assay: Ratio of compound to acetyl salicylic acid activity against formalin-induced paw licking activity in Swiss mouse at 10 mg/kg, ip administered 30 mins before formalin challenge measured after 15 to 30 mins; format: functional; conditions: route intraperitoneal
[18] = test system: Mus musculus; assay: Ratio of acetyl salicylic acid ID50 to compound ID50 for inhibition of acetic acid-induced abdominal contraction in ip dosed Swiss mouse; format: functional, Abdominal cavity
[19] = test system: Mus musculus; assay: Ratio of metamizole ID50 to compound ID50 for inhibition of acetic acid-induced abdominal contraction in ip dosed Swiss mouse; format: functional, Abdominal cavity
[20] = test system: Mus musculus; assay: Antinociceptive activity in Swiss mouse assessed as inhibition of formalin-induced paw licking activity at 10 mg/kg, ip administered 30 mins before formalin challenge measured after 5 mins; format: functional; conditions: route intraperitoneal
Outline: (§3)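 Formalin test in mice pretreated i.p. with vehicle or 10 mg/kg test agent 30 min before formalin injection. Animals were acclimatized 5 min in a glass cylinder with an angled mirror. Licking time was recorded for the early phase (0–5 min) and the late phase (15–30 min) after formalin. Values are mean ± S.E.M.; ANOVA with Dunnett's test.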

[21] = test system: Mus musculus; assay: Antinociceptive activity in Swiss mouse assessed as inhibition of formalin-induced paw licking activity at 10 mg/kg, ip administered 30 mins before formalin challenge measured after 15 to 30 mins; format: functional; conditions: route intraperitoneal; outline: as §3

Row | Compound | Activity [1] | Activity [2] | Activity [4] | Activity [5] | Activity [6] | Activity [7] | Activity [8] | Activity [9] | Activity [10] | Activity [11] | inhibition in vivo at 10 mg/kg [12] [%] | inhibition (INH) [13] [%] | ED50 [14] [µmol/kg] | other results
1 | Cc1c(N2C(=O)C(Cl)=C(Cl)C2=O)c(=O)n(-c2ccccc2)n1C | inactive | inactive | inactive | inactive | inactive | inactive | inactive | inactive | inactive | inactive | 99 | 99 | 10.8 | MIC [3]: 250 µg/mL (≈ 710 µM); ED50 [15]: 10.8 µmol/kg
2 | Cc1c(N2C(=O)C(Cl)=C(Nc3ccc(Cl)c([N+](=O)[O-])c3)C2=O)c(=O)n(-c2ccccc2)n1C | inactive | inactive | inactive | inactive | inactive | inactive | inactive | inactive | inactive | inactive | 98.5 | 98.5 | 1.29 | LC50 at 24 h [16]: 94.2 µg/mL (≈ 193 µM); Ratio [17]: 6; Ratio [18]: 103; Ratio [19]: 126; inhibition in vivo at 10 mg/kg [20]: 19.6%; inhibition in vivo at 10 mg/kg [21]: 49%
